Screening results deposited in PubChem by Broad Institute.
This is a sample that favours compounds with a hit; in the whole collection about 1.9% have one here.
PGC1a acetyl inh = modulators of PGC1a acetylation. U2OS PGC1a acetylation, AlphaScreen anti-acetyl-lysine; with virally co-expressed GCN5 acetyltransferase. inhibition, % at 15.6 µM. AID 651687. actives 0.17% (n = 350,000);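 active = every replicate shows inhibition of at least 40%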
FN deposit inh = fibronectin deposition inhibition. actives 0.086% (n = 350,000). AID 743247. inhibition, % at 12.6 µM. AH1F fibroblasts, Alexa488-fibronectin deposition fluorescence, overnight;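 active = mean inhibition across replicates of 30% or more, regardless of how many single replicates reach that level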
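Assay system: AH1F fibroblasts assembling fluorescent fibronectin matrix; Amount: 10000 AH1F cells per well; Buffer or medium: DMEM, 2% serum; Probe or stimulus: Alexa488-fibronectin, 24 nM final in well; Doses: single compound dose, delivered by pin transfer; Incubation: 1 h adhesion, overnight exposure; Measured by: fluorescence 485/525 nm; Read-out: fibronectin deposition inhibition.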
CFTR F508del cor = correctors of CFTR F508del function in bronchial epithelial cells. actives 0.36% (n = 350,000). CFBE cells, YFP halide quenching; stimulated with forskolin plus potentiator P3; % fluorescence drop versus neutral controls. activity (quench increase), % at 7.58 µM;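 active = mean added fluorescence quench of at least 8% versus neutral control, with both replicates also reaching 8%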;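 also: cells transiently co-express mutant CFTR-F508del with the halide-sensitive YFP; corrector assay measuring rescue of mutant channel to the surface after 24 h compound exposure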
DENV2 CPE = DENV2-induced cell death inhibition; DENV2-infected cells, cytopathic effect rescue, plate reader; CPE inhibition, % at 9.99 µM; actives 1.7% (n = 350,000); in the data active = CPE inhibition above about 20%, passing the limit was not always enough; tested in BHK-21 cells
Cneo AK release = Cryptococcus neoformans lysis via adenylate kinase release; C. neoformans lysis, adenylate kinase release luminescence, 4 h; normalised: neutral wells 0, clomiphene wells 100; lysis activity, % at 15 µM; actives 0.2% (n = 360,000); AID 651654;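 active = mean lysis activity across replicates of at least 80%, whatever share of replicates individually reach that level; inactive = mean lysis activity below 80%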
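Test system: log-phase Cryptococcus neoformans yeast cells; Quantity: yeast cell density of 5 × 10^6 cells/mL; Buffer or medium: YPD; Doses: single compound concentration per well; Timing: 4 h at 37 °C static, read 1 h later; Measured by: AK luminescence; Read-out basis: lysis from increased AK signal; Control set: Clomiphene as positive control.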
XiGFP reactiv = X-chromosome reactivation activator; XiGFP mouse fibroblasts, % GFP-positive cells imaging, 3 d; cells co-treated with 5-aza-dC sensitizer; scaled so ellipticine positive control = 100%; activation, % at 7.58 µM; actives 0.055% (n = 360,000);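 active = mean normalized replicate activation at least 10% and every replicate at or above 10%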
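Material: XiGFP fibroblasts, SV40-immortalized. Buffer or medium: DMEM plus 5-aza-dC sensitizer. Compound: single concentration per compound, delivered by pin transfer. Times: 3 days compound exposure. Controls: ellipticine 6 µM.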
Each line names hits and unclear results; the compound was inactive in the other large screens.

CN1[C@@H]2CN(C(=O)C3CCOCC3)c3ccccc3[C@@H]2[C@@H]1CO	DENV2 CPE 39.6 (no result: FN deposit inh)
C[C@@H]1CCCCO[C@@H](CN(C)Cc2ccccc2)[C@H](C)CN([C@H](C)CO)C(=O)c2cc(NC(=O)CCC(F)(F)F)ccc2O1	DENV2 CPE inconclusive
CCOc1ccc2oc(C(=O)NCC3CCCO3)c(C)c2c1 (stereo not drawn)	DENV2 CPE 64.2
O=C(C[C@H]1C[C@@H]2c3cc(NC(=O)c4cccnc4)ccc3O[C@@H]2[C@@H](CO)O1)NCCc1ccccc1	DENV2 CPE inconclusive, Cneo AK release 80.8 (no result: FN deposit inh)
CO[C@@H]1CN(C)C(=O)c2cc(NC(=O)c3ccc4c(c3)OCO4)ccc2OC[C@@H](C)N(CCC(F)(F)F)C[C@@H]1C	DENV2 CPE 36
CCOC(=O)C1=C[C@@H](CC)N(S(=O)(=O)c2ccc([N+](=O)[O-])cc2)[C@H]1c1ccccc1	DENV2 CPE 42 (no result: FN deposit inh)
O=C1O[C@H](c2ccccc2)[C@H](c2ccccc2)N2[C@H]1[C@@H](C(=O)N1CCCCCCC1)[C@]1(C(=O)Nc3ccccc31)[C@H]2c1ccccc1OCCO	DENV2 CPE 42 (no result: FN deposit inh, XiGFP reactiv)
O=C(Cc1cn(Cc2ccccc2)c2ccccc12)Nc1ccc(Oc2cccnc2)cc1	DENV2 CPE 49 (no result: PGC1a acetyl inh, Cneo AK release)
C[C@H]1CN([C@@H](C)CO)C(=O)c2cccc(N(C)C)c2O[C@H]1CN(C)C(=O)NC1CCCCC1	none
C[C@@H]1CCCCO[C@H](CN(C)C(=O)Nc2cccc3ccccc23)[C@@H](C)CN([C@@H](C)CO)C(=O)c2cc(NS(=O)(=O)c3cn(C)cn3)ccc2O1	DENV2 CPE 89 (no result: FN deposit inh)
Cc1cc(OC(C)C(=O)NC2CC(C)(C)NC(C)(C)C2)c2c(C)c(C)c(=O)oc2c1 (stereo not drawn)	DENV2 CPE 45 (no result: FN deposit inh)
O=C1C[C@@H](c2ccc(O)cc2)Oc2cc(O)cc(O)c21	DENV2 CPE 103
CO[C@@H]1CN(C)C(=O)c2ccc(NC(=O)c3ccc(Oc4ccccc4)cc3)cc2OC[C@@H](C)NC[C@@H]1C	none (no result: Cneo AK release)
C[C@@H]1CN([C@@H](C)CO)C(=O)c2cc(-c3ccccc3)cnc2O[C@H]1CN(C)Cc1ccccc1	none
COc1ccccc1CN(C)C[C@@H]1OCc2cn(nn2)CCCC(=O)N([C@H](C)CO)C[C@@H]1C	none
Cn1cnc(S(=O)(=O)N[C@H]2CC[C@@H](CC(=O)N3CCN(c4ccccc4)CC3)O[C@@H]2CO)c1	none
O=C(N[C@H]1CC[C@H](CCn2cc(C3CCCCC3)nn2)O[C@H]1CO)c1cccnc1	none
C[C@@H]1CN([C@@H](C)CO)C(=O)Cc2cc(NS(=O)(=O)c3ccc(Cl)cc3)ccc2O[C@H]1CN(C)C(=O)Nc1ccccc1	none (no result: FN deposit inh)
COc1ccc(C(C)=O)cc1CS(=O)(=O)CC(=O)NCCc1c[nH]c2ccccc12	CFTR F508del cor 12
O=C(Nc1ccc(CN2CCOCC2)cc1)c1ccc(F)cc1	PGC1a acetyl inh 54
COc1ccc(CNC(=O)CCS(=O)(=O)c2ccc3c(c2)NC(=O)CS3)cc1	DENV2 CPE 35
C[C@@H]1CN([C@H](C)CO)C(=O)Cc2cc(NC(=O)C3CC3)ccc2O[C@H]1CN(C)C(=O)Nc1ccccc1	DENV2 CPE 105 (no result: FN deposit inh)
COc1ccc(C(CC(=O)Nc2ncccc2C)N2Cc3ccccc3C2=O)cc1 (stereo not drawn)	none
O=C(OCc1cnc(Cl)s1)c1ccccc1Cl	none (no result: FN deposit inh, CFTR F508del cor, DENV2 CPE, XiGFP reactiv)
CN(C)C(=O)c1ccc(-c2ccc3c(c2)[C@@H]2[C@@H](CCN2C(=O)C2CCCC2)[C@@H](CO)N3C)cc1	DENV2 CPE 65 (no result: Cneo AK release)
C[C@H]1CN([C@@H](C)CO)C(=O)c2cc(NC(=O)Cc3ccccc3)ccc2O[C@@H]1CN(C)CC1CC1	none (no result: FN deposit inh, Cneo AK release)
COC(=O)CCC(=O)OC1(C)C(=O)C2=CN(Cc3ccc(OC)cc3)C(c3ccc(OC)cc3)=CC2=C(Br)C1=O (stereo not drawn)	DENV2 CPE 23
C[C@@H]1CCCCO[C@@H](CN(C)C(=O)CCCN(C)C)[C@H](C)CN([C@H](C)CO)C(=O)c2cc(NC(=O)Nc3ccc4c(c3)OCO4)ccc2O1	none
CCCN(C)C1CN(Cc2cn(Cc3ccc(C)cc3)nn2)S(=O)(=O)C1 (stereo not drawn)	DENV2 CPE 25 (no result: PGC1a acetyl inh, Cneo AK release)
CCCN1[C@@H]2c3ccc(-c4ccccc4)c(=O)n3C[C@H]1[C@H](CO)[C@H]2C(=O)NCCCN1CCOCC1	none (no result: PGC1a acetyl inh, FN deposit inh)
